Laboratory results: ChEMBL document CHEMBL1132580, “Syntheses and biological activities of rebeccamycin analogues. Introduction of a halogenoacetyl substituent” (J Med Chem, 1999)
≈ marks a conversion by molar mass, not a printed value. Calls of active or inactive are those of the source. The calls are words filed in the database; no cut-off is given here.

Key:
Bacillus cereus [1] = assay: Minimum inhibitory concentration against gram-positive Bacillus cereus; format: functional
Procedure, shortened: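 Broth dilution in Mueller–Hinton broth pH 7.4 against B. cereus ATCC 14579. Compounds were diluted in DMSO across 12 tubes spanning 100 to 0.05 μg/mL. Read after 24 h at 27 °C.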

Bacillus cereus [2] = assay: Antimicrobial activity against gram-positive Bacillus cereusATCC 14579 was determined by antibiogram test.++ means growth inhibition zone was 8-9 mm.; format: functional, organism-based; conditions: ATCC 14579
Procedure, shortened: (§1)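 Paper-disk diffusion (6 mm disks, 300 μg drug per disk from DMSO solution) on Mueller-Hinton agar against B. cereus ATCC 14579. Inhibition zones were scored after 24 h at 27 °C.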

CEM-SS [3] = assay: Anti-HIV-1 activity in CEM-SS cells was measured by the quantification of the reverse transcriptase activity, associated with the virus particles released from HIV-1 infected cells in the culture medium.; format: functional, cell-based; conditions: Homo sapiens
Procedure, shortened: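 CEM-SS cells in RPMI 1640 with 10% FBS at 37 °C, 5% CO2 were infected with HIV-1 Lai (100 TCID50). After 30 min adsorption the cells were washed and resuspended at 10⁵ cells/mL with a range of compound concentrations. Virus production was measured as reverse transcriptase activity after 5 days. IC50 was taken from a median effect plot of dose–effect data.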

Nucleic Acid = assay: Variation in melting temperature (delta Tm) of helix-to-coil transition of DNA was reported.; format: nucleic-acid assay
Procedure, shortened: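 A260 was followed over 20–100 °C at 1 °C/min using 20 μM calf thymus DNA with or without drug (10 μM) in BPE buffer pH 7.1 (6 mM Na2HPO4, 2 mM NaH2PO4, 1 mM EDTA). Tm was taken as the midpoint of the hyperchromic transition from the first-derivative plot.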

P388 [4] = assay: Cytotoxicity against P388 leukemia cells; format: functional, cell-based; conditions: Mus musculus
Procedure, shortened: (§2)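 Murine P388 (camptothecin-sensitive) and P388/CPT5 (camptothecin-resistant, mutant top1) leukemia cells were exposed to a range of drug concentrations for 96 h at 37 °C. Viability was read by neutral red staining. IC50 is the concentration inhibiting growth by 50%.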

P388 [5] = assay: Cytotoxicity against P388/CPT5 leukemia cells.; format: functional, cell-based; conditions: Mus musculus; procedure, shortened: as §2
Protein kinase C (PKC) [6] = assay: (§3) Inhibition of protein kinase C (PKC); format: protein assay
Procedure, shortened: (§4)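 PKC-α activity was assayed with protamine sulfate as substrate. IC50 values were determined.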

Streptomyces chartreusis [7] = assay: Antimicrobial activity against gram-positive […] chartreusis NRRL 11407 was determined by antibiogram test.++ means growth inhibition zone was 8-9 mm.; format: functional, organism-based
[8] = Selectivity Index (SI) refers to the ratio of the anti HIV activities CC50/IC50 in HIV-1 Lai infected CEM-SS cells.; format: functional
Procedure, shortened: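 SI = CC50/IC50. CC50 came from MTT viability (OD 540 nm) of uninfected CEM-SS cells. IC50 came from reverse transcriptase activity of virus released after 5 days from HIV-1 Lai–infected CEM-SS cells. Both values were taken from median effect plots.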

[9] = Resistance Index (RI) refers to the ratio of the [IC50 (P388/CPT5)] / IC50 P388.; format: functional
Procedure, shortened: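 Ratio of IC50 in P388/CPT5 cells to IC50 in P388 cells. Both IC50 values came from 96 h drug exposure at 37 °C with neutral red viability readout.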

CEM-SS [10] = assay: Cytotoxicity against HIV-1 Lai infected CEM-SS cells; format: functional; conditions: Homo sapiens, in the assay text read “uninfected CEM-SS cells” for “HIV-1 Lai infected CEM-SS cells”
Procedure, shortened: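 Uninfected CEM-SS cells were incubated in parallel with a range of compound concentrations. Viability was read by MTT reduction to formazan (OD 540 nm). CC50 is the concentration reducing viability by 50%, derived with the median-effect program.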

[11] = tested on: DNA topoisomerase 1 (Bos taurus); assay: Minimum inhibitory concentration against DNA topoisomerase I
Protein kinase C (PKC) [12] = assay: as §3; format: functional; procedure, shortened: as §4
CEM-SS [13] = assay: Cytotoxicity against uninfected CEM-SS cells; conditions: Homo sapiens
Bacillus cereus [14] = assay: Antimicrobial activity against gram-positive Bacillus cereusATCC 14579 was determined by antibiogram test.+/- means growth inhibition zone was 6-7 mm.; format: functional, organism-based; conditions: ATCC 14579; procedure, shortened: as §1
Streptomyces chartreusis [15] = assay: Antimicrobial activity against gram-positive […] chartreusis NRRL 11407 was determined by antibiogram test.+++ means growth inhibition zone was 10-12 mm.; format: functional, organism-based
Bacillus cereus [16] = assay: Antimicrobial activity against gram-positive Bacillus cereusATCC 14579 was determined by antibiogram test.+ means growth inhibition zone was 7-8 mm.; format: functional, organism-based; conditions: ATCC 14579; procedure, shortened: as §1

Structure (SMILES)	MIC (Bacillus cereus [1])	IC50 (CEM-SS [3])	DeltaTm (Nucleic Acid)	IC50 (Protein kinase C (PKC) [6])	MIC [11]	IC50 (Protein kinase C (PKC) [12])	Antimicrobial activity (Bacillus cereus [2])	IC50 (P388 [4])	IC50 (P388 [5])	Antimicrobial activity (Streptomyces chartreusis [7])	Selectivity index [8]	Resistance index [9]	CC50 (CEM-SS [10])	CC50 (CEM-SS [13])	Antimicrobial activity (Bacillus cereus [14])	Antimicrobial activity (Streptomyces chartreusis [15])	Antimicrobial activity (Bacillus cereus [16])
COC1C(CO)OC(n2c3ccccc3c3c4c(c5c6ccccc6[nH]c5c32)C(=O)NC4=O)C(O)C1OC(=O)CBr (stereo not given)	5.02 µM (≈ 3.12 µg/mL)	150 nM	3.2	> 161000 nM	1.61 µM (≈ 1 µg/mL)		Active	160 nM	3200 nM	Partially active	2.9	20	440 nM				
COC1C(CO)OC(n2c3ccccc3c3c4c(c5c6ccccc6[nH]c5c32)C(=O)N(CCCCOC(=O)CBr)C4=O)C(O)C1O (stereo not given)	> 72 µM	500 nM	0	> 144000 nM	1.44 µM (≈ 1 µg/mL)			1940 nM	> 14400 nM		1.1	> 7.4	570 nM		inactive		
COC1C(CO)OC(n2c3ccccc3c3c4c(c5c6ccccc6[nH]c5c32)C(=O)NC4=O)C(OC(=O)CBr)C1O (stereo not given)	5.02 µM (≈ 3.12 µg/mL)	120 nM	3.7	> 162000 nM	1.59 µM (≈ 0.99 µg/mL)		Active	480 nM	5000 nM	Partially active	3.8	10.4	460 nM				
COC1C(CO)OC(n2c3ccccc3c3c4c(c5c6ccccc6[nH]c5c32)C(=O)NC4=O)C(OC(C)=O)C1O (stereo not given)	46 µM (≈ 25 µg/mL)				18 µM (≈ 9.78 µg/mL)			550 nM	4600 nM			8.3			+/-	growth inhibition zone was 10-12 mm	
CO[C@H]1[C@H](O)[C@@H](O)[C@H](n2c3ccccc3c3c4c(c5c6ccccc6[nH]c5c32)C(=O)NC4=O)O[C@@H]1CO	> 100 µM		4.1	> 142000 nM					> 20000 nM		5.6	> 28	900 nM				

Now from value to compound, other results behind:

MIC (Bacillus cereus [1])	IC50 (CEM-SS [3])	DeltaTm (Nucleic Acid)	IC50 (Protein kinase C (PKC) [6])	MIC [11]	IC50 (Protein kinase C (PKC) [12])	Structure (SMILES)	Antimicrobial activity (Bacillus cereus [2])	IC50 (P388 [4])	IC50 (P388 [5])	Antimicrobial activity (Streptomyces chartreusis [7])	Selectivity index [8]	Resistance index [9]	CC50 (CEM-SS [10])	CC50 (CEM-SS [13])	Antimicrobial activity (Bacillus cereus [14])	Antimicrobial activity (Streptomyces chartreusis [15])	Antimicrobial activity (Bacillus cereus [16])
> 81 µM	1400 nM	0.5		> 16 µM	> 163000 nM	COC1C(CO)OC(n2c3c(Cl)cccc3c3c4c(c5c6cccc(Cl)c6[nH]c5c32)C(=O)NC4=O)C(OC(C)=O)C1O (stereo not given)		480 nM	3300 nM			6.7		1200 nM			
1.81 µM (≈ 1.25 µg/mL)	980 nM	0.5	24000 nM	> 14 µM		COC1C(CO)OC(n2c3c(Cl)cccc3c3c4c(c5c6cccc(Cl)c6[nH]c5c32)C(=O)NC4=O)C(OC(=O)CBr)C1O (stereo not given)	Active	260 nM	940 nM		2.3	2.5	2300 nM				
> 72 µM	330 nM	0.5	101000 nM	1.45 µM (≈ 1 µg/mL)		COC1C(COC(=O)CBr)OC(n2c3c(Cl)cccc3c3c4c(c5c6cccc(Cl)c6[nH]c5c32)C(=O)NC4=O)C(O)C1O (stereo not given)		430 nM	4300 nM		4.4	10		1450 nM	inactive		
4.72 µM (≈ 3.12 µg/mL)	450 nM	1.2	> 151000 nM	1.14 µM (≈ 0.753 µg/mL)		COC1C(CO)OC(n2c3c(Cl)cccc3c3c4c(c5c6cccc(Cl)c6[nH]c5c32)C(=O)N(CC(=O)CCl)C4=O)C(O)C1O (stereo not given)		240 nM	3500 nM		2.7	15		1200 nM		Active	Partially active
10.9 µM (≈ 6.22 µg/mL)		0	> 175000 nM			CO[C@H]1[C@H](O)[C@@H](O)[C@H](n2c3c(Cl)cccc3c3c4c(c5c6cccc(Cl)c6[nH]c5c32)C(=O)NC4=O)O[C@@H]1CO [REBECCAMYCIN]	Active		10500 nM	Partially active	2	8.6					
